In the library only some 3.8% were active in any assay of this set; here they are far more common.
hERG protect: hERG rescue from dofetilide block, primary screen, cell-based, CHO-hERG, FluxOR thallium flux, dofetilide IC70 | Voltage-gated inwardly rectifying potassium channel KCNH2 (Homo sapiens), Q12809 | dofetilide IC70 present | activation (rescue from dofetilide block), less the hit threshold, % at 10 µM | 0.51% of 310,000 active;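 active = activation above the mean of controls blocked by dofetilide plus 5 SD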;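 also: thallium influx through hERG after potassium depolarization seen as dye fluorescence rise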
KCNQ1 inh: inhibitors of human KCNQ1 channel, primary screen, cell-based, thallium flux, high-throughput. Potassium voltage-gated channel subfamily KQT member 1 (Homo sapiens), P51787. CHO-K1 KCNQ1, FluxOR thallium flux fluorescence; active compounds read high. B-score at 10 µM. 1.3% of 310,000 active. AID 2642, 2010;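 active = compounds whose thallium flux B-score, printed positive for inhibition, exceeds three library SD while starting fluorescence stays within three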;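 also: channel opened by potassium depolarization with thallium stimulus after 20 min compound exposure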
KCNK3 inh: human KCNK3 channel inhibitors, primary screen, CHO cells, FluxOR thallium flux, B-score; FluxOR fluorescence; active compounds read low; 0.84% of 340,000 active; B-score at 10 µM; Potassium channel subfamily K member 3 (Homo sapiens), O14649;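 active = B-score under library mean minus 4 SD, starting fluorescence ratio at most library mean plus 5 SD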;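 also: more negative B-score means stronger inhibition of thallium flux through KCNK3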
KCNQ1 act: potentiators or activators of KCNQ1 channel, primary screen, cell-based, thallium flux, high-throughput; Potassium voltage-gated channel subfamily KQT member 1 (Homo sapiens), P51787; CHO-K1 KCNQ1, thallium flux FluxOR fluorescence; active compounds read high; B-score at 10 µM; 0.35% of 310,000 active;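 active = fluorescence ratio B-score, a plate-corrected score, at least three library SD, with initial intensity B-score within 5 SD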
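assay system = CHO-K1 cells stably expressing KCNQ1 | medium = assay buffer, equal DMSO in all wells | timing = 37 °C overnight plating, 90-min dark dye load, 20-min compound pretreatment | measured by = kinetic FluxOR thallium fluorescence, 10-s 1-Hz baseline, 110-s post-stimulus read | measure = fluorescence change relative to baseline, converted to B score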
KCNK9 block: KCNK9 potassium channel inhibitors, primary screen, HEK293 cells, thallium flux; Potassium channel subfamily K member 9 (Homo sapiens), Q9NPC2; FluxOR thallium flux fluorescence; active compounds read low; B-score at 10 µM; 1.2% of 310,000 active;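 active = ratio B-score over 3 SD below the library mean, with starting fluorescence within 5 SD of its mean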;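 also: negative B-score means less thallium flux so channel inhibition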
Target sequence (Q9NPC2 whole entry, looked up): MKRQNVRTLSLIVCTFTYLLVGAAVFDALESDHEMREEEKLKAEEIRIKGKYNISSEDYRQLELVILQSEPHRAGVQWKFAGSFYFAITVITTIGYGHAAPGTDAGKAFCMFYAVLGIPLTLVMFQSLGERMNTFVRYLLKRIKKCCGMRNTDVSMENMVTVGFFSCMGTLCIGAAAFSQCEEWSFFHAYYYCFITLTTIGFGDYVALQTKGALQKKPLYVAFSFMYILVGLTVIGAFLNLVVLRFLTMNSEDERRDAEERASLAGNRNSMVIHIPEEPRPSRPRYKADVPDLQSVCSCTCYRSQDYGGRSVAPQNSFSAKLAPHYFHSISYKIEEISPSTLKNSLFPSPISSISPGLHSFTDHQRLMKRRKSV
Kir21 inh: inhibitors of mouse Kir2.1 inward-rectifier potassium channel | HEK293-Kir2.1, FluxOR thallium flux fluorescence; active compounds read low | B-score at 10 µM | 0.85% of 310,000 active | AID 1672, 2009;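 active = fluorescence ratio B-score at or below minus 3 SD of library scores, with starting-brightness B-score within 2 SD, cut at about -4.2 in these data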;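 also: channel flux triggered by added potassium and thallium sulfate stimulus; B-score of peak minus minimum fluorescence over baseline after thallium stimulus; more negative B-score means stronger Kir2.1 block with less thallium influx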
Each line names hits and unclear results; the compound was inactive in the other large screens.

Cc1cc(C)nc(NS(=O)(=O)c2ccc(NC(=O)c3snnc3C)cc2)n1	none
CCCC(=O)Nc1c2c(nc3ccccc13)N(c1ccccc1)CC2	KCNK3 inh -9.3
C[C@H](CO)N1C[C@H](C)[C@@H](CN(C)C(=O)Nc2ccc(C(F)(F)F)cc2)Oc2c(NC(=O)Nc3ccc4c(c3)OCO4)cccc2C1=O	KCNK3 inh -8.98 (no result: hERG protect, KCNQ1 inh, KCNQ1 act, KCNK9 block, Kir21 inh)
CCN(CC)CCn1c(OC)cc(=O)[nH]c1=O	KCNQ1 act 7
CC(=O)N1c2c(cc(Br)cc2S(=O)(=O)NCc2cccnc2)CC1C (stereo not given)	none
COc1ccccc1CC(=O)N1CCCc2cc(C)ccc21	Kir21 inh -7.27
CCC(=O)N1CCc2cc(Br)cc(S(=O)(=O)N(C)c3ccc(OC)cc3)c21	none
O=C(O)COc1ccccc1C(Nc1cccnc1)c1cc(Cl)c2cccnc2c1O (stereo not given)	none
O=c1oc(CCO)cc2ccc(Br)cc12	none (no result: hERG protect, KCNQ1 inh, KCNQ1 act, KCNK9 block, Kir21 inh)
CCc1nc(SCC(=O)Nc2cc(C)on2)c2c(=O)n(C)c(=O)n(C)c2n1	none
CC(=O)NC(c1ccccc1)c1nc2ccccc2[nH]1 (stereo not given)	KCNK3 inh -10.7
O=Cc1c[nH]c2cccc(OCc3ccccc3)c12	none (no result: hERG protect, KCNQ1 inh, KCNQ1 act, KCNK9 block, Kir21 inh)
Cc1cccnc1CCNC(=O)c1ccc(OC2CCN(Cc3ccccn3)CC2)cc1	none
CN1C(=O)/C(=C\c2cc(N=Nc3ccccc3)ccc2O)SC1=S	KCNQ1 inh 7
COc1ccc(C(CNC(=O)c2c(C)nn(Cc3ccc(C)cc3)c2Cl)N2CCOCC2)cc1 (stereo not given)	none (no result: hERG protect, KCNQ1 inh, KCNQ1 act, KCNK9 block, Kir21 inh)
COC(=O)/C(=C\Nc1ccc(Cl)c2ccccc12)c1ncc(C(F)(F)F)cc1Cl	none
CCN(CC)S(=O)(=O)c1ccc(N(C)C)c(NC(=O)C2CCCC2)c1	none
O=C1C(Cl)=C(NCc2cccnc2)C(=O)c2ccccc21	KCNQ1 inh 9
S=C(Nc1cccc(Cl)c1)Nc1ccccc1Oc1ccccc1	KCNQ1 inh 8
CCCCc1n[nH]c(=S)n1Cc1ccc(Cl)cc1	KCNK9 block -10
Cc1ccc(C(OCC(O)CNC(CO)C(O)c2ccc([N+](=O)[O-])cc2)c2ccccc2)cc1 (stereo not given)	Kir21 inh -5.2
COc1ccc(NC(=S)N2CCN(C(=O)c3ccccc3)CC2)cc1	none
COn1c(SCc2ccccc2)nc2ccccc2c1=O	none
C/C(=N\NC(=O)c1cccc(F)c1)c1ccc(Br)s1	KCNQ1 act 11
Cc1c(C(=O)N2CCN(Cc3ccc4c(c3)OCO4)CC2)sc2ncnc(N3CCN(c4ccccc4F)CC3)c12	none
Cc1nnc(NC(=O)C2CCCN(S(=O)(=O)c3ccccc3C(F)(F)F)C2)s1 (stereo not given)	hERG protect 15
NC(=O)c1ccsc1NC(=O)COC(=O)[C@@H]1CCCN1C(=O)c1cccs1	none (no result: hERG protect, KCNQ1 inh, KCNQ1 act, KCNK9 block, Kir21 inh)
O=C(COC(=O)Cc1c(Cl)cccc1Cl)NCC1CCCO1 (stereo not given)	none
C=CCn1c(C)nnc1SCC(=O)NC1CCCCC1	none
O=C(c1cccc(S(=O)(=O)N2CCc3ccccc32)c1)N1CCc2ccccc2C1	KCNK3 inh -9.4 (no result: hERG protect, KCNQ1 inh, KCNQ1 act, KCNK9 block, Kir21 inh)
COc1cc(NC(=O)Cn2cnc(S(=O)(=O)N3CCCC3)c2)cc(OC)c1OC	none
O=C(COC(=O)CNC(=O)c1ccccc1Cl)Nc1cc(C(F)(F)F)ccc1Cl	none (no result: hERG protect, KCNQ1 inh, KCNQ1 act, KCNK9 block, Kir21 inh)
CCCCCCNC(=O)CNC(=S)N(Cc1cccs1)C1CCCCC1	KCNQ1 inh 7
COc1ccc(S[C@@H](CCN2CC[C@H](O)CCC2=O)c2ccccc2)cc1	none (no result: hERG protect, KCNQ1 inh, KCNQ1 act, KCNK9 block, Kir21 inh)
COCCn1c(SCC(=O)Nc2ccc(OC)c(S(N)(=O)=O)c2)nc2ccccc2c1=O	none
CNC(=O)c1sc(N2N=C3/C(=C/c4ccccc4)CCCC3C2c2ccccc2)nc1C (stereo not given)	KCNK9 block -8.67
CC(Sc1ccc(Cl)cc1)C(=O)NNC(=O)c1ccccc1O (stereo not given)	KCNQ1 inh 6
Cc1ccc(NC(=O)CSc2nnc(C3CC3)n2C)cc1S(=O)(=O)N1CCCCC1	none (no result: hERG protect, KCNQ1 inh, KCNQ1 act, KCNK9 block, Kir21 inh)
CN(C)CCCNS(=O)(=O)c1ccc(N2CCC(c3ccc(Cl)cc3)=N2)cc1	hERG protect 8.7, KCNQ1 inh 9, KCNK9 block -11 (no result: KCNK3 inh)
COc1ccc(OCC(=O)NNC(=O)c2cccc(O)c2)cc1	none
OC(COC(c1ccccc1)c1ccccc1)CN1CCc2ccccc2C1 (stereo not given)	none
Cc1cccc(C(=O)OCC(=O)N2CCCCCC2)c1C	none (no result: hERG protect, KCNQ1 inh, KCNQ1 act, KCNK9 block, Kir21 inh)
CCOC(=O)c1nn(C)c(=S)n(C)c1=O	none (no result: hERG protect, KCNQ1 inh, KCNQ1 act, KCNK9 block, Kir21 inh)
Cc1ccc(C(=O)OCn2ncc(Cl)c(Cl)c2=O)cc1	KCNQ1 act 10
CC1=C(C(=O)OCC2CCCO2)C(c2ccccc2)C2=C(CC(C)(C)CC2=O)N1 (stereo not given)	none
Cc1cc(C)cc(NC(=O)N2CCNC(=O)C2CC(=O)Nc2cc(Cl)ccc2Cl)c1 (stereo not given)	none
COc1cccc(OC)c1C(=O)Nc1ccncc1	none
O=C(CN1CCCCCC1)Nc1ccc(Oc2ccccc2)cc1	hERG protect 18, KCNQ1 act 19
C=CCn1c(SCC(=O)Nc2ccccc2C)nc2sc(C)c(C)c2c1=O	none
Cc1ccc(C(=O)N[C@@H](C)CN2C3=NC[C@H](C(C)C)N3C[C@H]2Cc2ccc(O)cc2)cc1Br	none
C/C(=N\NC(N)=S)c1cc(-c2ccccc2)c(-c2ccccc2)s1	KCNK9 block -8.03
O=C(NC(Cc1ccccc1)C(=O)O)/C(=C/c1ccco1)NC(=O)c1cccc([N+](=O)[O-])c1 (stereo not given)	hERG protect 52.5
Fc1ccc([C@@H]2CCNC[C@H]2COc2ccc3c(c2)OCO3)cc1	Kir21 inh -6.5
O=C(O/N=C/c1ccc(Br)cc1)c1ccc(F)cc1	none
Fc1ccc(COc2ccccc2CNCc2ccncc2)cc1	none
Cc1ccc(S(=O)(=O)c2c(C)nn(C(C)(C)C)c2OC(=O)C2CCCC2)cc1	KCNK3 inh -8.82, KCNK9 block -8
COc1ccc(C(=O)/C=C/c2ccc(OCc3ccccc3)cc2)cc1CSCC(=O)O	none
CON/C=C(\C=Nc1ccccc1)c1ncc(C(F)(F)F)cc1Cl	KCNQ1 inh 7
Cc1[nH]n2c(=O)cc(-c3ccc([N+](=O)[O-])cc3)nc2c1-c1ccccc1	KCNQ1 inh 7
CC1(C)CC(N2CCN(Cc3ccccc3)CC2)=CC(=[N+]2CCCCC2)C1	none
CCOc1cc(C2NC(=O)NC2=O)ccc1O (stereo not given)	none
CC1CCN(C(C(=O)Nc2ccc(C(C)C)cc2)c2ccc3c(c2)OCO3)CC1 (stereo not given)	KCNK9 block -8.1
O=C(Oc1c(-c2ccccc2)c(=O)n2c3c(cccc13)CC2)c1cccc([N+](=O)[O-])c1	KCNQ1 inh 6
N#CC1=C(SCC(=O)NC23CC4CC(CC(C4)C2)C3)NC(=O)C(C#N)C12CCCCC2 (stereo not given)	KCNQ1 inh 10
CCn1cc2nc(SCC(=O)Nc3ccc(OC)cc3OC)n(Cc3ccc(OC)cc3)c(=O)c2n1	none
CCOC(=O)C1CC2CC(C1)CN(C(=O)C1CCCCC1)C2 (stereo not given)	none
O=C(Cn1c(-c2ccccc2Cl)nc2ccccc21)Nc1cccc(Cl)c1	KCNK9 block -7.5

Screening results as filed in PubChem BioAssay.
